{
  "source": "ChEMBL document CHEMBL1152555",
  "about": "“Design, synthesis and cruzain docking of 3-(4-substituted-aryl)-1,2,4-oxadiazole-N-acylhydrazones as anti-Trypanosoma cruzi agents” (Bioorg Med Chem, 2009)",
  "key": {"[1]": {"experiment": "Cytotoxicity against BALB/c mouse splenocyte assessed as [3H]thymidine incorporation by beta-counting", "assay_type": "cell-based", "conditions": "splenocytes, read-out: MNCC", "summary_of_the_method": "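Splenocytes from BALB/c mice were plated at 5 × 10⁶ cells per well in DMEM with FCS and gentamycin. Each compound was tested at […], in triplicate, from DMSO stock. Cells were given ³H-thymidine at 1 µCi per well for 24 h at 37 °C and 5% CO₂. Incorporation was compared with untreated wells. The reported value is the highest concentration reducing incorporation by less than 10%.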"}, "Trypanosoma cruzi [2]": {"tested_on": "Trypanosoma cruzi", "experiment": "Antitrypanosomal activity against Trypanosoma cruzi Y strain"}, "Mus musculus": {"tested_on": "Mus musculus", "experiment": "Toxicity in mouse assessed as general toxicity at 100 mg/kg, ip after 72 hrs", "assay_type": "organism-based", "design": "dose 100 mg/kg, route intraperitoneal", "conditions": "in vivo", "summary_of_the_method": "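Mice received a single intraperitoneal dose of 100 mg/kg. They were watched for 72 h for general toxicity signs, including behavior and feeding, and for survival. Controls received only 100 µL of 30% DMSO:70% H₂O (v/v).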"}, "Trypanosoma cruzi [3]": {"tested_on": "Trypanosoma cruzi", "experiment": "Antitrypanosomal activity against Trypanosoma cruzi trypomastigote Y strain after 24 hrs by trypan blue exclusion assay"}},
  "data": [
    {"smiles": "CC(=O)Nc1ccc(/C=N/NC(=O)c2nc(-c3ccccc3)no2)cc1", "values": [
      {"measurement": "MNTC", "setting": "[1]", "result": 95, "unit": "µM"},
      {"measurement": "IC50", "setting": "Trypanosoma cruzi [2]", "result": 14.2, "unit": "µM"},
      {"measurement": "Activity", "setting": "Mus musculus", "result": "Non-toxic"},
      {"measurement": "IC50", "setting": "Trypanosoma cruzi [3]; read-out: IC50", "result": 3.6, "unit": "µM"},
      {"measurement": "IC50", "setting": "Trypanosoma cruzi [3]; read-out: pIC50 (converted)", "result": 3.63, "unit": "µM"}
    ]},
    {"smiles": "Cc1ccc(-c2noc(C(=O)N/N=C/c3ccc(O)cc3)n2)cc1", "values": [
      {"measurement": "MNTC", "setting": "[1]", "result": "< 1.1", "unit": "µg/mL"},
      {"measurement": "IC50", "setting": "Trypanosoma cruzi [2]", "result": 47.8, "unit": "µM"},
      {"measurement": "IC50", "setting": "Trypanosoma cruzi [3]; read-out: IC50", "result": 17.9, "unit": "µM"},
      {"measurement": "IC50", "setting": "Trypanosoma cruzi [3]; read-out: pIC50 (converted)", "result": 17.8, "unit": "µM"}
    ]},
    {"smiles": "O=C(N/N=C/c1ccc(O)cc1)c1nc(-c2ccccc2)no1", "values": [
      {"measurement": "MNTC", "setting": "[1]", "result": 3.3, "unit": "µg/mL"},
      {"measurement": "IC50", "setting": "Trypanosoma cruzi [2]", "result": 78.3, "unit": "µM"},
      {"measurement": "IC50", "setting": "Trypanosoma cruzi [3]; read-out: IC50", "result": 35.7, "unit": "µM"},
      {"measurement": "IC50", "setting": "Trypanosoma cruzi [3]; read-out: pIC50 (converted)", "result": 35.5, "unit": "µM"}
    ]},
    {"smiles": "CC(=O)Nc1ccc(/C=N/NC(=O)c2nc(-c3ccc(Cl)cc3)no2)cc1", "values": [
      {"measurement": "MNTC", "setting": "[1]", "result": 100, "unit": "µg/mL"},
      {"measurement": "IC50", "setting": "Trypanosoma cruzi [2]", "result": "> 150", "unit": "µM"}
    ]},
    {"smiles": "CC(=O)Nc1ccc(/C=N/NC(=O)c2nc(-c3ccc(F)cc3)no2)cc1", "values": [
      {"measurement": "MNTC", "setting": "[1]", "result": 33, "unit": "µg/mL"},
      {"measurement": "IC50", "setting": "Trypanosoma cruzi [2]", "result": "> 150", "unit": "µM"}
    ]},
    {"smiles": "O=C(N/N=C/c1ccc(O)cc1)c1nc(-c2ccc(Cl)cc2)no1", "values": [
      {"measurement": "MNTC", "setting": "[1]", "result": "< 1.1", "unit": "µg/mL"},
      {"measurement": "IC50", "setting": "Trypanosoma cruzi [2]", "result": 21.6, "unit": "µM"},
      {"measurement": "IC50", "setting": "Trypanosoma cruzi [3]; read-out: IC50", "result": 21.2, "unit": "µM"},
      {"measurement": "IC50", "setting": "Trypanosoma cruzi [3]; read-out: pIC50 (converted)", "result": 21.4, "unit": "µM"}
    ]},
    {"smiles": "O=C(N/N=C/c1ccc(O)cc1)c1nc(-c2ccc(Br)cc2)no1", "values": [
      {"measurement": "MNTC", "setting": "[1]", "result": 97, "unit": "µM"},
      {"measurement": "IC50", "setting": "Trypanosoma cruzi [2]", "result": 19.6, "unit": "µM"},
      {"measurement": "Activity", "setting": "Mus musculus", "result": "Non-toxic"},
      {"measurement": "IC50", "setting": "Trypanosoma cruzi [3]; read-out: IC50", "result": 20.5, "unit": "µM"},
      {"measurement": "IC50", "setting": "Trypanosoma cruzi [3]; read-out: pIC50 (converted)", "result": 20.4, "unit": "µM"}
    ]},
    {"smiles": "CC(=O)Nc1ccc(/C=N/NC(=O)c2nc(-c3ccc(Br)cc3)no2)cc1", "values": [
      {"measurement": "MNTC", "setting": "[1]", "result": 33, "unit": "µg/mL"},
      {"measurement": "IC50", "setting": "Trypanosoma cruzi [2]", "result": "> 150", "unit": "µM"}
    ]},
    {"smiles": "O=C(N/N=C/c1ccc(O)cc1)c1nc(-c2ccc([N+](=O)[O-])cc2)no1", "values": [
      {"measurement": "MNTC", "setting": "[1]", "result": "< 1.1", "unit": "µg/mL"},
      {"measurement": "IC50", "setting": "Trypanosoma cruzi [2]", "result": 25.2, "unit": "µM"},
      {"measurement": "IC50", "setting": "Trypanosoma cruzi [3]; read-out: IC50", "result": 21.3, "unit": "µM"},
      {"measurement": "IC50", "setting": "Trypanosoma cruzi [3]; read-out: pIC50 (converted)", "result": 21.4, "unit": "µM"}
    ]},
    {"smiles": "COc1ccc(-c2noc(C(=O)N/N=C/c3ccc(NC(C)=O)cc3)n2)cc1", "values": [
      {"measurement": "MNTC", "setting": "[1]", "result": 100, "unit": "µg/mL"},
      {"measurement": "IC50", "setting": "Trypanosoma cruzi [2]", "result": "> 150", "unit": "µM"}
    ]},
    {"smiles": "CC(=O)Nc1ccc(/C=N/NC(=O)c2nc(-c3ccc(C)cc3)no2)cc1", "values": [
      {"measurement": "MNTC", "setting": "[1]", "result": 30, "unit": "µM"},
      {"measurement": "IC50", "setting": "Trypanosoma cruzi [2]", "result": 9.8, "unit": "µM"},
      {"measurement": "IC50", "setting": "Trypanosoma cruzi [3]; read-out: IC50", "result": 3.9, "unit": "µM"},
      {"measurement": "IC50", "setting": "Trypanosoma cruzi [3]; read-out: pIC50 (converted)", "result": 3.89, "unit": "µM"}
    ]},
    {"smiles": "CC(=O)Nc1ccc(/C=N/NC(=O)c2nc(-c3ccc([N+](=O)[O-])cc3)no2)cc1", "values": [
      {"measurement": "MNTC", "setting": "[1]", "result": 33, "unit": "µg/mL"},
      {"measurement": "IC50", "setting": "Trypanosoma cruzi [2]", "result": "> 150", "unit": "µM"}
    ]},
    {"smiles": "COc1ccc(-c2noc(C(=O)N/N=C/c3ccc(O)cc3)n2)cc1", "values": [
      {"measurement": "MNTC", "setting": "[1]", "result": 85, "unit": "µM"},
      {"measurement": "IC50", "setting": "Trypanosoma cruzi [2]", "result": 13.8, "unit": "µM"},
      {"measurement": "IC50", "setting": "Trypanosoma cruzi [3]; read-out: IC50", "result": 32.5, "unit": "µM"},
      {"measurement": "IC50", "setting": "Trypanosoma cruzi [3]; read-out: pIC50 (converted)", "result": 32.4, "unit": "µM"}
    ]},
    {"smiles": "O=C(N/N=C/c1ccc(O)cc1)c1nc(-c2ccc(F)cc2)no1", "values": [
      {"measurement": "MNTC", "setting": "[1]", "result": "< 1.1", "unit": "µg/mL"},
      {"measurement": "IC50", "setting": "Trypanosoma cruzi [2]", "result": 21, "unit": "µM"},
      {"measurement": "IC50", "setting": "Trypanosoma cruzi [3]; read-out: IC50", "result": 16.7, "unit": "µM"},
      {"measurement": "IC50", "setting": "Trypanosoma cruzi [3]; read-out: pIC50 (converted)", "result": 16.6, "unit": "µM"}
    ]},
    {"smiles": "O=C(N/N=C/c1ccc(O)cc1)c1nc(-c2ccc(O)cc2)no1", "values": [
      {"measurement": "MNTC", "setting": "[1]", "result": 100, "unit": "µg/mL"},
      {"measurement": "IC50", "setting": "Trypanosoma cruzi [2]", "result": 127, "unit": "µM"},
      {"measurement": "IC50", "setting": "Trypanosoma cruzi [3]; read-out: IC50", "result": 100, "unit": "µM"},
      {"measurement": "IC50", "setting": "Trypanosoma cruzi [3]; read-out: pIC50 (converted)", "result": 100, "unit": "µM"}
    ]},
    {"smiles": "CC(=O)Nc1ccc(/C=N/NC(=O)c2nc(-c3ccc(O)cc3)no2)cc1", "values": [
      {"measurement": "MNTC", "setting": "[1]", "result": 33, "unit": "µg/mL"},
      {"measurement": "IC50", "setting": "Trypanosoma cruzi [2]", "result": "> 150", "unit": "µM"}
    ]},
    {"smiles": "O=C(Cn1ccnc1[N+](=O)[O-])NCc1ccccc1", "note": "[BENZNIDAZOLE]", "values": [
      {"measurement": "MNTC", "setting": "[1]", "result": 100, "unit": "µg/mL"},
      {"measurement": "IC50", "setting": "Trypanosoma cruzi [3]; read-out: pIC50 (converted)", "result": 5.01, "unit": "µM"}
    ]},
    {"smiles": "CN(C)c1ccc(C(=C2C=CC(=[N+](C)C)C=C2)c2ccc(N(C)C)cc2)cc1", "note": "[GENTIAN VIOLET]", "values": [
      {"measurement": "MNTC", "setting": "[1]", "result": "< 1", "unit": "µg/mL"},
      {"measurement": "IC50", "setting": "Trypanosoma cruzi [3]; read-out: IC50", "result": 2.1, "unit": "µM"}
    ]}
  ]
}
